In ChEMBL document CHEMBL5696442, “Discovery of type II inhibitors of TGFβ-activated kinase 1 (TAK1) and mitogen-activated protein kinase kinase kinase kinase 2 (MAP4K2)” (J Med Chem, 2015):

Columns and labels:
[1] = target: Dual specificity mitogen-activated protein kinase kinase 1 (Homo sapiens) (UniProt Q02750); assay: Inhibition of MAP2K1 Lys2 labeling site harbouring IMHRDVKPSNILVNSR in human A-375 cells at 0.05 uM by KiNativ Profiling analysis relative to control; assay type: cell-based
[2] = target: Serine/threonine-protein kinase Nek7 (Homo sapiens) (UniProt Q8TDX7); assay: Inhibition of NEK7 Lys2 labeling site in human A-375 cells at 0.5 uM by KiNativ Profiling analysis relative to control; assay type: cell-based
[3] = target: Receptor tyrosine-protein kinase erbB-3 (Homo sapiens) (UniProt P21860); assay: Inhibition of HER3/ErbB3 ACT labeling site in human A-375 cells at 0.5 uM by KiNativ Profiling analysis relative to control; assay type: cell-based
[4] = target: Serine/threonine-protein kinase WNK3 (Homo sapiens) (UniProt Q9BYP7); assay: Inhibition of Wnk3 Lys2 labeling site in human A-375 cells at 5 uM by KiNativ Profiling analysis relative to control; assay type: cell-based
[5] = target: DNA-PK/Ku70/Ku85 (Homo sapiens) (UniProt P78527+P12956+P13010); assay: Inhibition of DNAPK ATP labeling site harbouring EHPFLVKGGEDLR in human A-375 cells at 5 uM by KiNativ Profiling analysis relative to control; assay type: cell-based
Outline: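 Live A375 melanoma cells were treated with compound at 0.5 or 5 μM, then lysed. Lysates were labeled with a lysine-reactive ATP or ADP-biotin probe. The read-out was protection of each kinase probe-labeling site from labeling, relative to control.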

[6] = target: Aurora kinase B (Homo sapiens) (UniProt Q96GD4); assay: Inhibition of AurB ATP Loop labeling site in human A-375 cells at 5 uM by KiNativ Profiling analysis relative to control; assay type: cell-based
Outline: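 Live A375 melanoma cells were treated with compound at 5 or 0.5 μM, then lysed. The lysates were labeled with a lysine-reactive ATP or ADP-biotin probe. Kinase protection from probe labeling was measured by KiNativ.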

[7] = target: T1, Serine/threonine-protein kinase STK11 (Homo sapiens) (UniProt Q15831); assay: Inhibition of LKB1 Lys2 labeling site in human A-375 cells at 0.05 uM by KiNativ Profiling analysis relative to control; assay type: cell-based
T1 sequence (whole entry): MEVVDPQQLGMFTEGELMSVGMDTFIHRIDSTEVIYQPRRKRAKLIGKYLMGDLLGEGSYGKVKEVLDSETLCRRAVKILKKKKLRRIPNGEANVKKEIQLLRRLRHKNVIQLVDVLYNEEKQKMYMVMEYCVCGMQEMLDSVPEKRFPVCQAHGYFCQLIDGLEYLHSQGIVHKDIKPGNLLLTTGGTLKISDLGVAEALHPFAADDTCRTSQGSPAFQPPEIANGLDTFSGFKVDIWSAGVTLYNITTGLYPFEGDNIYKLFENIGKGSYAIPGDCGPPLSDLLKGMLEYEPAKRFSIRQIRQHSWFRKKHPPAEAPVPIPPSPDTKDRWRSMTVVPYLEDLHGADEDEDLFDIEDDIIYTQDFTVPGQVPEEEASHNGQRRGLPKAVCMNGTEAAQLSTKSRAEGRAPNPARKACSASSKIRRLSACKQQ

[8] = target: RAC-gamma serine/threonine-protein kinase (Homo sapiens) (UniProt Q9Y243); assay: Inhibition of AKT3 ATP Loop labeling site in human A-375 cells at 0.05 uM by KiNativ Profiling analysis relative to control; assay type: cell-based
[9] = target: Serine/threonine-protein kinase 26 (Homo sapiens) (UniProt Q9P289); assay: Inhibition of MST4 ACT labeling site in human A-375 cells at 5 uM by KiNativ Profiling analysis relative to control; assay type: cell-based
[10] = target: Epidermal growth factor receptor (Homo sapiens) (UniProt P00533); assay: Inhibition of EGFR ACT labeling site harbouring LLGAEEKEYHAEGGKVPIK in human A-375 cells at 0.05 uM by KiNativ Profiling analysis relative to control; assay type: cell-based
[11] = target: T2, Mitogen-activated protein kinase kinase kinase 2 (Homo sapiens) (UniProt Q9Y2U5); assay: Inhibition of MAP3K2 Lys1 labeling site harbouring ELAVKQVQFDPDSPETSKEVNALECEIQLLK in human A-375 cells at 0.05 uM by KiNativ Profiling analysis relative to control; assay type: cell-based
T2 sequence (whole entry): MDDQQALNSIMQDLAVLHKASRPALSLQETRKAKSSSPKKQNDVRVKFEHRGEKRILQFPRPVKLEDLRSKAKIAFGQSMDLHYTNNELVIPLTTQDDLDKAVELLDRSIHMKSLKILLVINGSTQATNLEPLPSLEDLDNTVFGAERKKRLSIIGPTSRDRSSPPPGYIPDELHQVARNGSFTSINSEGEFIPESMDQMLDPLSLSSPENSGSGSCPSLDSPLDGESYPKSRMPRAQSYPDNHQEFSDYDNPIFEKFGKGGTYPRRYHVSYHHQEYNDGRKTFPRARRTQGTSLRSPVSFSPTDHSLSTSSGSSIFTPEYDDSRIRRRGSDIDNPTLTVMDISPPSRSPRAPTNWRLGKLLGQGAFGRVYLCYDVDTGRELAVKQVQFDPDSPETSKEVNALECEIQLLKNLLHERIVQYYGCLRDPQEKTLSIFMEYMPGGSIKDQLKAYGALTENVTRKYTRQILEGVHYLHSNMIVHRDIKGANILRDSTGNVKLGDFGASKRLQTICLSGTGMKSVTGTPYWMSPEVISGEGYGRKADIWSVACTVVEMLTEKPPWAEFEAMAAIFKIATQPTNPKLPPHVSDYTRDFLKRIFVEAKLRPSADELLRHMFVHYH

[12] = target: Phosphatidylinositol 4,5-bisphosphate 3-kinase catalytic subunit beta isoform (Homo sapiens) (UniProt P42338); assay: Inhibition of PIK3CB ATP labeling site in human A-375 cells at 0.05 uM by KiNativ Profiling analysis relative to control; assay type: cell-based
[13] = target: Serine/threonine-protein kinase WNK1 (Homo sapiens) (UniProt Q9H4A3); assay: Inhibition of Wnk1 Lys2 labeling site in human A-375 cells at 0.05 uM by KiNativ Profiling analysis relative to control; assay type: cell-based
[14] = target: Serine/threonine-protein kinase 26 (Homo sapiens) (UniProt Q9P289); assay: Inhibition of MST4 Lys2 labeling site in human A-375 cells at 5 uM by KiNativ Profiling analysis relative to control; assay type: cell-based
[15] = target: Proto-oncogene tyrosine-protein kinase Src (Homo sapiens, UniProt P12931); assay: Inhibition of SRC Lys1 labeling site in human Huh-7 cell lysate at 1 uM by KiNativ Profiling analysis relative to control; assay type: subcellular

Sequence of Serine/threonine-protein kinase 26 (Homo sapiens) (Q9P289 2-416 limits assumed): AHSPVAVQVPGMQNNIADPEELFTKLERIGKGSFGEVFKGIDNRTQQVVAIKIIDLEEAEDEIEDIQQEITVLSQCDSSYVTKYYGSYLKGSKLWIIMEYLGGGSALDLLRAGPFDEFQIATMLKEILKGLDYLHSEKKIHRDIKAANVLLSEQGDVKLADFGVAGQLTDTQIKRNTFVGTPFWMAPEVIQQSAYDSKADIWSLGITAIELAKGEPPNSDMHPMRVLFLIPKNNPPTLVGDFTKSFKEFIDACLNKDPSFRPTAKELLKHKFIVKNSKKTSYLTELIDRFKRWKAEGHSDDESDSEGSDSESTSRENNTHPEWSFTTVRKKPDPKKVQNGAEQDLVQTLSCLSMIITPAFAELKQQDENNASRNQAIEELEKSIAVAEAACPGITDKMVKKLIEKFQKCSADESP
Sequence of Receptor tyrosine-protein kinase erbB-3 (Homo sapiens) (P21860 whole entry): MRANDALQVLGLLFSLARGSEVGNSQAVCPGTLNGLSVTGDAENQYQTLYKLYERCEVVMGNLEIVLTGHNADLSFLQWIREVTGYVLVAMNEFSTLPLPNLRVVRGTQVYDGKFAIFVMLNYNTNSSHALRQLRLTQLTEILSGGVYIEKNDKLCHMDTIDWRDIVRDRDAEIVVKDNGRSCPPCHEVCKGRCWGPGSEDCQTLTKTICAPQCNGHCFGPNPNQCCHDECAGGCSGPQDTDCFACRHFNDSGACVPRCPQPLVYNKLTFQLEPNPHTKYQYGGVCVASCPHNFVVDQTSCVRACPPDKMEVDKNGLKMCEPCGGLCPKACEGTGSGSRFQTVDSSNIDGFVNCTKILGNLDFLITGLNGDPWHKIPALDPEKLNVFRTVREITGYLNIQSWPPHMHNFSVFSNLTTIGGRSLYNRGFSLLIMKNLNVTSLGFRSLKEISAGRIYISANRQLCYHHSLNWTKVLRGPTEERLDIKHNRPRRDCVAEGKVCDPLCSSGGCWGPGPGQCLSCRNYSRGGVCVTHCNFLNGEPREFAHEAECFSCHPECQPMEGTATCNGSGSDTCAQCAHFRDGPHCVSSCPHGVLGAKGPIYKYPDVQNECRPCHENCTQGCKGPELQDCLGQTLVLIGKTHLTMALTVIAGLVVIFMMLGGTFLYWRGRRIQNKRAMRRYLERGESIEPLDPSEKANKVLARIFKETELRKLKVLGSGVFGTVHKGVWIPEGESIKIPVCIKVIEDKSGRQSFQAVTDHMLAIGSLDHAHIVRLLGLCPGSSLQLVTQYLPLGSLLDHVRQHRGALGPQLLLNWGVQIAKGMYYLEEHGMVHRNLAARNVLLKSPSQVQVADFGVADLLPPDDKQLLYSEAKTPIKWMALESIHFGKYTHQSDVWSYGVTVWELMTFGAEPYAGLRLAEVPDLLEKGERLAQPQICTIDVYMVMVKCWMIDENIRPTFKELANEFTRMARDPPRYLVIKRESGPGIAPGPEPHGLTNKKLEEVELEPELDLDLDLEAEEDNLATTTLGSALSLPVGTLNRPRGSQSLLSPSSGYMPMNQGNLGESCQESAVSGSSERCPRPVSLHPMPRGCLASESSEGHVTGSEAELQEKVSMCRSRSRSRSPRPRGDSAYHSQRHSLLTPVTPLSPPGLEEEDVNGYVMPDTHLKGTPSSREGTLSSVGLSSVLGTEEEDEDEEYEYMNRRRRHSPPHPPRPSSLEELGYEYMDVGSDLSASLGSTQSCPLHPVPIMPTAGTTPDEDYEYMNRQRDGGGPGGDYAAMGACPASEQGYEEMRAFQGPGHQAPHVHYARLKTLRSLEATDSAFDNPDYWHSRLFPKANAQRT
Sequence of Aurora kinase B (Homo sapiens) (Q96GD4 whole entry): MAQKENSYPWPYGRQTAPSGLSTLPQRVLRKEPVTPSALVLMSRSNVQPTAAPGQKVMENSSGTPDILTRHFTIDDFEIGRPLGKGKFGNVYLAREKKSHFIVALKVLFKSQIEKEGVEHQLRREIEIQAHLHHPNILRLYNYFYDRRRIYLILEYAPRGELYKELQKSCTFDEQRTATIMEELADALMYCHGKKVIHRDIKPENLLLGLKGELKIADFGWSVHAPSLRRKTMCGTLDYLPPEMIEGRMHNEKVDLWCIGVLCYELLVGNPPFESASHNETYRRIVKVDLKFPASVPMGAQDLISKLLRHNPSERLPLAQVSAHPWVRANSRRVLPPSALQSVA
Sequence of Serine/threonine-protein kinase WNK1 (Homo sapiens) (Q9H4A3 whole entry, looked up): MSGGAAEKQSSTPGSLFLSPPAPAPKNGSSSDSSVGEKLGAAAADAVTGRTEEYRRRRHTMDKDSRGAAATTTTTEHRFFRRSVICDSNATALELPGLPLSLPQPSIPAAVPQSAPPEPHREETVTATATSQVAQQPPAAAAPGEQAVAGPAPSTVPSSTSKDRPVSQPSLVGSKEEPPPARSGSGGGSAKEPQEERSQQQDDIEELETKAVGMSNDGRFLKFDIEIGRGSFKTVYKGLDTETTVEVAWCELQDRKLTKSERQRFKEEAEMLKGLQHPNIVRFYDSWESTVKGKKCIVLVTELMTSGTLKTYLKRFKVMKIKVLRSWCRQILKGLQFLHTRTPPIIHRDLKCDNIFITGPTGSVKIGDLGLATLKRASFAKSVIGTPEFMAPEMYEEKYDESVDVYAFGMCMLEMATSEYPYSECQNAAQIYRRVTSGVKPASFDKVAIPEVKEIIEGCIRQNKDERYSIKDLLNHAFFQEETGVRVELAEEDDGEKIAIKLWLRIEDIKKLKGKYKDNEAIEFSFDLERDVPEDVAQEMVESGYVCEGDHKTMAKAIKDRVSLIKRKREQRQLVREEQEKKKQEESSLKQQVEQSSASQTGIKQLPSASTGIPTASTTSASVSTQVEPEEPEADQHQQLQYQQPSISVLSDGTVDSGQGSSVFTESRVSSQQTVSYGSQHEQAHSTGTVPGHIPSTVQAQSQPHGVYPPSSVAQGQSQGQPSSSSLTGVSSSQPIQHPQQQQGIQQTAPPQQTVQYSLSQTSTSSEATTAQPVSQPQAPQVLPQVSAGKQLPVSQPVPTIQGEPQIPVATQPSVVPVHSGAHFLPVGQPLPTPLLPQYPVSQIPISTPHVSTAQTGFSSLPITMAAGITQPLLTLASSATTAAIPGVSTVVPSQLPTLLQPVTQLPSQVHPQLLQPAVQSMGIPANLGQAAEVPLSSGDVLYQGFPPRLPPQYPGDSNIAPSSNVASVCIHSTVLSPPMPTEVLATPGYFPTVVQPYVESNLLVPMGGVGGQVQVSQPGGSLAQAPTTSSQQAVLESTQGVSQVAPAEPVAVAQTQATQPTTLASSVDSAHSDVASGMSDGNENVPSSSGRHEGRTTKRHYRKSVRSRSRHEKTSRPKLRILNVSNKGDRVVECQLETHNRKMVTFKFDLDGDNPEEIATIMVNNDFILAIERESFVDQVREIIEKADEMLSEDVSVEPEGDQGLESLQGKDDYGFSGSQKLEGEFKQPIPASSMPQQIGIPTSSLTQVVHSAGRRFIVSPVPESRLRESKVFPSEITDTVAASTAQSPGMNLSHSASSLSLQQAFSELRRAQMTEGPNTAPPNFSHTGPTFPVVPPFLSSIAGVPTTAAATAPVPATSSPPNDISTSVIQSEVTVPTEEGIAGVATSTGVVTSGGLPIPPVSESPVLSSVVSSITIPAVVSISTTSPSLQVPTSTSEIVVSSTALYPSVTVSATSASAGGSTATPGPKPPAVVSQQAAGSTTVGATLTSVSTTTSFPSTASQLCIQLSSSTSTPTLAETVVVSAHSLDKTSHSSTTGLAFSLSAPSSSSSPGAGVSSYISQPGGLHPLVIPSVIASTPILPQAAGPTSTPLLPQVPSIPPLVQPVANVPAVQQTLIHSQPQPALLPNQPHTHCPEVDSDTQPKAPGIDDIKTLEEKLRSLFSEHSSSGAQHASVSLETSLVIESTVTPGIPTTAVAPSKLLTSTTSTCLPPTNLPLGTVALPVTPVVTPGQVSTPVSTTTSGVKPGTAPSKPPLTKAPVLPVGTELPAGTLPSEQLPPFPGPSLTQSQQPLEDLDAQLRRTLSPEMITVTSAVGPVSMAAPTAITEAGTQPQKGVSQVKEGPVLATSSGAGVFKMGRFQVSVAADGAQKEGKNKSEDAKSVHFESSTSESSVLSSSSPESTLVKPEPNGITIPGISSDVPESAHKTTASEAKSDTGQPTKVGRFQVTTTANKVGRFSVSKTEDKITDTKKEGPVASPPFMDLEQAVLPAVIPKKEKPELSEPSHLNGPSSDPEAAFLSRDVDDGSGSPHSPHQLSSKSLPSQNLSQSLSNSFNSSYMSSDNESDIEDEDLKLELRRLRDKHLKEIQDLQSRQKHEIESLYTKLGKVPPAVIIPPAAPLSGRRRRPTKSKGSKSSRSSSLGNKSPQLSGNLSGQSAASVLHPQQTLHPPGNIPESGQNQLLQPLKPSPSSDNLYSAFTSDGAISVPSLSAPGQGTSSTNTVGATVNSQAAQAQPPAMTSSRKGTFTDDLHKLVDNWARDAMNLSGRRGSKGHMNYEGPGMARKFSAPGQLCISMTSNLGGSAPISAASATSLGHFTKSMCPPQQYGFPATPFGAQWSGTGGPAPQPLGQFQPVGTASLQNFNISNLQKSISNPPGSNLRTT
Sequence of Serine/threonine-protein kinase Nek7 (Homo sapiens) (Q8TDX7 whole entry, looked up): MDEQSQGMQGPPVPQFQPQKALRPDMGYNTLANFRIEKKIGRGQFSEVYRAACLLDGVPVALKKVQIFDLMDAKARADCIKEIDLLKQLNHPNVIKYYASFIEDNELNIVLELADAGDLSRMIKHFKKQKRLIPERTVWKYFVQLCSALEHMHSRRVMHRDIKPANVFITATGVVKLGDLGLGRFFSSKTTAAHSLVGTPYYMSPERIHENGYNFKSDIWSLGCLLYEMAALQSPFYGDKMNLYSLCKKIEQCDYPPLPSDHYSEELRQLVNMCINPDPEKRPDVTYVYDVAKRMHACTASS

Row | Structure (SMILES) | inhibition [1] [%] | inhibition [2] [%] | inhibition [3] [%] | inhibition [4] [%] | inhibition [5] [%] | inhibition [6] [%] | inhibition [7] [%] | inhibition [8] [%] | inhibition [9] [%] | inhibition [10] [%] | inhibition [11] [%] | inhibition [12] [%] | inhibition [13] [%] | inhibition [14] [%] | inhibition [15] [%]
1 | CCN1CCN(Cc2ccc(NC(=O)c3ccc(C)c(Oc4ccnc5[nH]ccc45)c3)cc2C(F)(F)F)CC1 | 14.9 | 7.8 | 5.1 | -5.5 | 12.4 | 31.4 | 13.1 | -3.9 | 35.1 | 17.5 | 11.8 | 3.1 | -3.5 | 15.4 | 
2 | CNc1cc(Oc2cc(C(=O)Nc3cc(-n4cnc(C)c4)cc(C(F)(F)F)c3)ccc2C)ncn1 |  |  |  |  |  |  |  |  |  |  |  |  |  |  | -2.8
3 | CNc1cc(Oc2cc(C(=O)Nc3cc(N4CCN(C)CC4)cc(C(F)(F)F)c3)ccc2C)ncn1 |  |  |  |  |  |  |  |  |  |  |  |  |  |  | 18.1
4 | CCN1CCN(Cc2ccc(NC(=O)c3ccc(C)c(/C=C/c4cnc5[nH]ccc5c4OC)c3)cc2C(F)(F)F)CC1 | 32.5 | 10.7 | 12.2 | 14.3 | 15.4 | 48.5 | 28.3 | 20.9 | 13.7 | -6.7 | 5.2 | 38.5 | 7.1 | 20.9 | 
